Only some compounds are listed: those with a hit (about 3.8% of all), similar ones and a draw of the others.
MPTP block = mitochondrial permeability transition pore inhibitors, primary screen, biochemical, isolated mouse mitochondria, absorbance. Ca2+ swelling absorbance, 30 min. inhibition, % at 10 µM. actives 1.4% (n = 360,000). AID 602449, 2012;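 active = inhibition of 50% or more, scaled per plate between neutral and stimulator controls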
Granule exo inh = LAMP-1 surface exposure blockers, TALL-104 cells – cell-based, flow cytometry, MLPCN library, primary screen; TALL-104 LAMP-1 surface exposure; cells stimulated with thapsigargin and PMA; inhibition, % at 10 µM; actives 0.66% (n = 360,000);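 active = inhibition above about 55%, limit read from the data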
rCAG RNA binder = binders of r(CAG) RNA repeats, primary screen, biochemical, fluorescence; actives 1.3% (n = 370,000); inhibition, % at 3 µM; AID 651821, 2012; r(CAG) RNA repeat, TO-PRO-1 dye displacement fluorescence;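 active = inhibition above the plate cutoff, the mean of all test compounds on that plate plus 3 SD, cut at about 35% in these data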;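 note: higher means more dye released from RNA so lower well fluorescence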
B2AR ag = beta2AR agonists driving receptor internalization, primary screen, cell-based, FAP fluorogen, flow cytometry; actives 0.43% (n = 340,000); response, % (no concentration beside the values); AID 504454, 2011; Am2.2-beta2AR cells;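 active = response above a set limit, near 3 SD of response in nonfluorescent compounds, cut at about 42% in these data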
Target sequence (P07550 whole entry, looked up): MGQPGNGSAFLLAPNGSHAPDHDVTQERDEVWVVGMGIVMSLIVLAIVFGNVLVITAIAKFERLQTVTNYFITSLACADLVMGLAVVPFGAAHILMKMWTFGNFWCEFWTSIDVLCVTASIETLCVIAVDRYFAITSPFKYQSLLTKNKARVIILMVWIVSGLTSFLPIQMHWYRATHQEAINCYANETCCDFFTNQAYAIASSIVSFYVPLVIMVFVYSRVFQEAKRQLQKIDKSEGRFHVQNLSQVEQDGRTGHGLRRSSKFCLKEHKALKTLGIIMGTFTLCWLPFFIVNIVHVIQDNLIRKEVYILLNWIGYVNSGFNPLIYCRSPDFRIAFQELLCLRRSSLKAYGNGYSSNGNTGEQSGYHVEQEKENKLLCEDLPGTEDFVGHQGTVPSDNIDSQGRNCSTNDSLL
V-ATPase pH = regulators of yeast V-ATPase proton pumping, primary screen, pHLuorin cytosolic pH fluorescence; actives 0.37% (n = 350,000); AID 504577, 2011; S. cerevisiae; response, % at 10 µM; in the data active = response mostly above about 7.3%, no sharp cut-off; inactive = mostly below about 5.4%; note: actives read high
T cell modulator = modulators of CD8 T cell-vesicle binding, primary screen, mouse 2C CD8+ T cells, flow cytometry | 2C CD8+ T cell-vesicle binding; stronger effect = lower value | response (vesicle binding), % at 7 µM | actives 0.068% (n = 330,000);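 active = response, share of CD8 T cells binding vesicles, and their 90th percentile fluorescence all below set limits, cut at about 80% in these data, passing the limit was not always enough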;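 note: values below 100% mean blocked vesicle binding to the CD8+ T cells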
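Test system: purified 2C TCR transgenic mouse naive CD8+ T cells. Probe or stimulus: QL9-peptide-loaded Drosophila micro-vesicles bearing Ld, ICAM-1 and B7-1. Incubation: binding step 1.5 h, 37 °C, antibody labelling 20 min, ice. Measured by: flow cytometry of vesicle-bound cells.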
rCAG binder conf = small molecules binding CAG repeat RNA – biochemical, fluorescence, confirmation; inhibition, % at 3 µM; actives 70% (n = 4,300); shares compounds with rCAG RNA binder; r(CAG) RNA repeat, TO-PRO-1 dye displacement fluorescence;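 active = inhibition above a per-plate cutoff, the mean inhibition of sample wells plus 3 SD, cut at about 35% in these data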;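 note: loss of TO-PRO-1 fluorescence as compound displaces dye from 1x1 AA loop RNA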
DNA CAG counter = displacement of TO-PRO-1 from CAG DNA duplex, counter-screen for rCAG RNA repeat binder project, biochemical, fluorescence, TO-PRO-1 dye, d(CAG) DNA oligo. inhibition, % at 3 µM. shares compounds with rCAG RNA binder. d(CAG) DNA oligo TO-PRO-1 dye displacement. actives 94% (n = 4,300);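 active = inhibition above its plate's cutoff, the mean test-well inhibition plus 3 SD, cut at about 4.8% in these data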;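 note: hits displace the dye from DNA and so lower well fluorescence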
DNA CAG DR = inhibitors of DNA CAG/GTC TO-PRO-1 complex, dose response, counter-screen for rCAG RNA repeat binder project, biochemical, fluorescence, TO-PRO-1 dye; AID 686960, 2013; actives 20% (n = 250); DNA CAG/GTC duplex TO-PRO-1 dye displacement fluorescence; IC50, µM; shares compounds with rCAG RNA binder; in the data active = IC50 below about 10 µM
A number is an active result.

Screening O=C(O)c1cccc(Nc2nc3ccccc3nc2NS(=O)(=O)c2cccs2)c1 returned MPTP block inactive, Granule exo inh inactive, rCAG RNA binder inactive, B2AR ag inactive, V-ATPase pH inactive and T cell modulator inactive.
For Cc1ccc(S(=O)(=O)N2[C@@H](c3ccccc3)C(C(=O)O)=CC[C@H]2c2cccs2)cc1 the results were MPTP block inactive, Granule exo inh inactive, rCAG RNA binder 42, B2AR ag inactive, V-ATPase pH inactive, T cell modulator inactive, rCAG binder conf 43 and DNA CAG counter 9.4.
`Cc1ccc(NC(=O)COCC(=O)Nc2ccc(C)cc2)cc1` gave MPTP block inactive, Granule exo inh inactive, rCAG RNA binder inactive, B2AR ag inactive, V-ATPase pH inactive and T cell modulator inactive.
For CCCOc1ncnc2c1[nH]c1ccc(OC)cc12 the results were MPTP block inactive, Granule exo inh inactive, rCAG RNA binder inactive, B2AR ag inactive, V-ATPase pH inactive and T cell modulator inactive.
For C/C(=N\Nc1ccc(C(=O)O)cc1)c1ccc(Br)cc1 the results were MPTP block inactive, Granule exo inh inactive, rCAG RNA binder inactive, B2AR ag inactive, V-ATPase pH inactive and T cell modulator inactive.
For COc1ccccc1NCC(O)Cn1c2ccccc2c2ccccc21 (stereo not drawn) the results were MPTP block inactive, Granule exo inh inactive, rCAG RNA binder inactive, B2AR ag inactive, V-ATPase pH inactive and T cell modulator inactive.
`COc1cccc2cc(C(=O)N3CC(C)OC(C)C3)c(=O)oc12` (stereo not drawn) gave MPTP block inactive, Granule exo inh inactive, rCAG RNA binder inactive, B2AR ag inactive, V-ATPase pH inactive and T cell modulator inactive.
`COc1ccc(OC)c(S(=O)(=O)n2c(CN3CCOCC3)nc3ccccc32)c1` gave rCAG RNA binder inactive.
Clc1cccc(Cc2c(-c3cccc(Br)c3)nc3ccc(Br)cn23)c1 was read as MPTP block inactive, Granule exo inh inactive, rCAG RNA binder 52.4, rCAG binder conf 39.1 and DNA CAG counter 9.1.
O=C(CCCCCN1C(=O)C2C3C=CC(C3)C2C1=O)Nc1ccc2ncccc2c1 (stereo not drawn) was read as rCAG RNA binder inactive.
COC(=O)C1=C(C)N(C)C(=NCc2ccc(OC)cc2)NC1c1cccc(F)c1 (stereo not drawn) was read as rCAG RNA binder inactive.
CC1(C(=O)NS(=O)(=O)c2ccc(F)cc2F)CCN1C(=O)c1ccccc1CCc1ccccc1 (stereo not drawn) was read as MPTP block inactive, Granule exo inh inactive, rCAG RNA binder 50.8, rCAG binder conf 42.5 and DNA CAG counter 10.2.
CCc1ccc(NC(=O)c2ccc3c(c2)C(=O)N(Cc2ccco2)C3=O)cc1 was read as MPTP block inactive, Granule exo inh inactive, rCAG RNA binder 35, B2AR ag inactive, V-ATPase pH inactive, T cell modulator inactive, rCAG binder conf inactive and DNA CAG counter 14.
Screening N=C1/C(=C\c2ccc(OC(=O)c3ccco3)cc2)C(=O)N=C2SC(N3CCCCC3)=NN12 returned MPTP block inactive, Granule exo inh inactive, rCAG RNA binder 40, B2AR ag inactive, V-ATPase pH inactive, T cell modulator inactive, rCAG binder conf inactive and DNA CAG counter 11.
`COc1ccccc1NS(=O)(=O)c1cc(C(=O)Nc2ccc(S(=O)(=O)Nc3onc(C)c3C)cc2)ccc1C` gave MPTP block inactive, Granule exo inh inactive, rCAG RNA binder 70, B2AR ag inactive, V-ATPase pH inactive, rCAG binder conf 78, DNA CAG counter 30 and DNA CAG DR inactive.
`COc1cc(/C=C2\C(=N)N3N=C(S(C)(=O)=O)SC3=NC2=O)ccc1OCCOc1ccccc1C` gave MPTP block inactive, Granule exo inh inactive, rCAG RNA binder 40, B2AR ag inactive, V-ATPase pH inactive, T cell modulator inactive, rCAG binder conf 91 and DNA CAG counter 76.
`CC(C)CN(c1ccccc1)S(=O)(=O)c1nnc(NC(=O)c2ccco2)s1` gave MPTP block inactive, Granule exo inh inactive, rCAG RNA binder 48.3, B2AR ag inactive, V-ATPase pH inactive, T cell modulator inactive, rCAG binder conf 48.3 and DNA CAG counter 16.3.
For O=C(Nc1ccc(Br)cc1C(=O)O)c1ccc2c(c1)C(=O)N(Cc1ccccc1)C2=O the results were MPTP block inactive, Granule exo inh inactive, rCAG RNA binder 49.0, B2AR ag inactive, V-ATPase pH inactive, T cell modulator inactive, rCAG binder conf 87.1 and DNA CAG counter 76.6.
`CC(/C=C1\SC(=S)N(C(C(=O)O)C(C)C)C1=O)=C\c1ccccc1` (stereo not drawn) gave MPTP block inactive, Granule exo inh inactive, rCAG RNA binder 71.9, B2AR ag inactive, V-ATPase pH inactive, T cell modulator inactive, rCAG binder conf 75.2, DNA CAG counter 31.5 and DNA CAG DR inactive.
`O=C(O)CN1C(=O)/C(=C\c2cc(Br)ccc2OCc2ccc(Cl)cc2)SC1=S` gave MPTP block inactive, Granule exo inh inactive, rCAG RNA binder 88, B2AR ag inactive, V-ATPase pH inactive, T cell modulator inactive, rCAG binder conf 94 and DNA CAG counter 74.
`CCN1CCN(Cc2ccc(NC(=O)c3cccc(-c4ccc5nc(NC(=O)C6CC6)sc5n4)c3)cc2C(F)(F)F)CC1` gave rCAG RNA binder inactive.
`CCc1ccc([C@@H]2CC=C(C(=O)O)[C@H](c3ccc(C)cc3)N2S(=O)(=O)c2ccc(C)cc2)cc1` gave MPTP block inactive, Granule exo inh inactive, rCAG RNA binder 79.0, B2AR ag inactive, V-ATPase pH inactive, T cell modulator inactive, rCAG binder conf 82.3 and DNA CAG counter 49.7.
Cc1cc(N)n(-c2ccc(Oc3ccccc3)c(S(=O)(=O)O)c2)n1 was read as MPTP block inactive, Granule exo inh inactive, rCAG RNA binder 59, B2AR ag inactive, V-ATPase pH inactive, rCAG binder conf 42 and DNA CAG counter 9.7.
